The text below walks through data of ChEMBL document CHEMBL1147450, “N2-benzyl-N1-(1-(1-naphthyl)ethyl)-3-phenylpropane-1,2-diamines and conformationally restrained indole analogues: development of calindol as a new calcimimetic acting at the calcium sensing receptor” (Bioorg Med Chem Lett, 2004).

One may read the EC50 as the concentration needed to bring the measured effect to its halfway point.

Molecules are shown by their SMILES.

What all share (assay type): functional, cell-based
The target in assay [1] is T1, Extracellular calcium-sensing receptor (Rattus norvegicus) (UniProt P48442).
T1 sequence (whole entry): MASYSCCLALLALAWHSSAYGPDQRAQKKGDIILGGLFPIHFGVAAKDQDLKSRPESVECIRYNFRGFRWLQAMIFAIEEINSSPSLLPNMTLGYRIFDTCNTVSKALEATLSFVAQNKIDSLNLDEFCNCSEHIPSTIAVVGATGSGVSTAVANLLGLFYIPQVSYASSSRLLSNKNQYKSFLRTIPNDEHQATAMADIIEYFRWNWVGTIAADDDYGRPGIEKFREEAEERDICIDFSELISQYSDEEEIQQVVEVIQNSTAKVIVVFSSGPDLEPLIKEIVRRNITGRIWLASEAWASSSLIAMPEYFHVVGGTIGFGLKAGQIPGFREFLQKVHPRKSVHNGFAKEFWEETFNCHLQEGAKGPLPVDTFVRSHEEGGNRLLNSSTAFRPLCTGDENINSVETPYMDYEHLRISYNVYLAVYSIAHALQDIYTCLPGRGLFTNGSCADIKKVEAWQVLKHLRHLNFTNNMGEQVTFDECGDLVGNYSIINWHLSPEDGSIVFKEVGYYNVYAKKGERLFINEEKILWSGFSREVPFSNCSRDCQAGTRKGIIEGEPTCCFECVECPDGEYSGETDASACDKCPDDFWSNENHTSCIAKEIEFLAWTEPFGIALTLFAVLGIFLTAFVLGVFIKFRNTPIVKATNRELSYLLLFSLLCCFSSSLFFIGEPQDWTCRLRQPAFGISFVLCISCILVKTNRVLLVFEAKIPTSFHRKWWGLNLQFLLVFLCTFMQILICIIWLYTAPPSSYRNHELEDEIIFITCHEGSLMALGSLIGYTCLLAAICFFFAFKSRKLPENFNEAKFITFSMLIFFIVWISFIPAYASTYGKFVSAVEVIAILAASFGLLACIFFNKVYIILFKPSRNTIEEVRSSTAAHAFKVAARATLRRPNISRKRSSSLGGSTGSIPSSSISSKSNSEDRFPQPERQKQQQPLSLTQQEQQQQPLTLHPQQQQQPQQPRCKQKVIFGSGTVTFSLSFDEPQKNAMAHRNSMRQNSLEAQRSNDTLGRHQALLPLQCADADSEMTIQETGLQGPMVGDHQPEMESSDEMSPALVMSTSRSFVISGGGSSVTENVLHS
The assay can be described thus: Maximal stimulation of [3H]-inositol phosphates production in CHO cells expressing rat Calcium sensing receptor (CaSR) at 10 mM [Ca2+]. An outline of the steps: (§1)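 CHO cells stably transfected with rat brain CaSR, grown in basal Ham's F-12 (0.3 mM Ca2+, 0.6 mM Mg2+), prelabelled overnight with 0.5 µCi/mL myo-[3H]inositol. Drugs were made as 10 mM ethanol stocks, diluted in basal medium, and incubated at 37 °C with 2 mM extracellular Ca2+. Read-out is [3H]IP accumulation as % of the 10 mM Ca2+ maximal response. Two to five independent experiments in triplicate, mean ± SEM.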

Assay [2] concerns the target T2, Extracellular calcium-sensing receptor (Rattus norvegicus, UniProt P48442).
T2 sequence (P48442 whole entry): T1 sequence (whole entry)
The assay can be described thus: Ability to stimulate [3H]inositol phosphates accumulation in CHO cells expressing rat Calcium sensing receptor (CaSR) at 2 mM [Ca2+]. An outline of the steps: as §1

Assay [3] concerns the target T3, Extracellular calcium-sensing receptor (Homo sapiens, UniProt P41180).
T3 sequence (P41180 whole entry): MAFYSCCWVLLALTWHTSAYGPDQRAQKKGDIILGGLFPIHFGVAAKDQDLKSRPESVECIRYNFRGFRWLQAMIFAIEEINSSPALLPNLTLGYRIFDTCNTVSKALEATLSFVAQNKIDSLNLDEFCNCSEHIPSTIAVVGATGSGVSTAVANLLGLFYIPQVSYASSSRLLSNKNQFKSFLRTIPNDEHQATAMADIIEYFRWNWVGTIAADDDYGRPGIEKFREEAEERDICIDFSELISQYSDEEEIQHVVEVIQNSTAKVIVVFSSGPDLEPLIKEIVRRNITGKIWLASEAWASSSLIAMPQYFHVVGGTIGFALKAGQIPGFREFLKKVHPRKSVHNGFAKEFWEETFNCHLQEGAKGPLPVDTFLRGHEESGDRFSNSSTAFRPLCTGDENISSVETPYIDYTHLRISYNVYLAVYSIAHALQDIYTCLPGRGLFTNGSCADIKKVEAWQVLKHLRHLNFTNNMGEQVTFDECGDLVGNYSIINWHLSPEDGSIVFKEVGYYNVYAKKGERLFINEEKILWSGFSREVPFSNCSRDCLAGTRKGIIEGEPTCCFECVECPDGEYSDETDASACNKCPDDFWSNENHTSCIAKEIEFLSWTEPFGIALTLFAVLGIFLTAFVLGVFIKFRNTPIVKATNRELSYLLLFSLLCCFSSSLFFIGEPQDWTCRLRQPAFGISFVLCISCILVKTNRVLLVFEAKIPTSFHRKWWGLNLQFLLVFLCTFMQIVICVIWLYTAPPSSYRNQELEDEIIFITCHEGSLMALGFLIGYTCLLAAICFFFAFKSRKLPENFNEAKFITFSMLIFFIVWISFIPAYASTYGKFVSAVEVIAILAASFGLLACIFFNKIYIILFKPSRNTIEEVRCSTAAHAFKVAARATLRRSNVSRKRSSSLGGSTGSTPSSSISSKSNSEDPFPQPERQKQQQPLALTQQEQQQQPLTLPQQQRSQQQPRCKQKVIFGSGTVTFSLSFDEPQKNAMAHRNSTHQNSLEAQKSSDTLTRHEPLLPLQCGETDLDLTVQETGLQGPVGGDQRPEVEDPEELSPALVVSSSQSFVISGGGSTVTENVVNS
The assay can be described thus: Ability to stimulate [3H]inositol phosphates accumulation in HEK293 cells expressing the human calcium sensing receptor (CaSR) at 2 mM [Ca2+]. An outline of the steps: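 HEK293 cells transiently expressing human CaSR, prelabelled with myo-[3H]inositol. Increasing drug concentrations were applied in the presence of 2 mM extracellular Ca2+. [3H]IP accumulation is expressed as % of the 10 mM Ca2+ response, and EC50 and maximal stimulation come from the dose-response curve. Three to five independent experiments in triplicate.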

`CC(NCc1cc2cc(F)ccc2[nH]1)c1cccc2ccccc12` (centres undefined): the Accumulation in assay [1] was 87%.

With `COc1ccc(CNC(CNC(C)c2cccc3ccccc23)Cc2ccccc2)cc1OC` (centres undefined), the Accumulation in assay [1] came out at 74%.

As for `C[C@H](NCc1cc2ccccc2[nH]1)c1cccc2ccccc12`, the Accumulation in assay [1] was 32%.

As to `CC(NCC(Cc1ccccc1)NCc1ccccc1Cl)c1cccc2ccccc12` (centres undefined), in assay [1], the Accumulation stood at 98%.

Regarding `COc1ccc(CNC(CNC(C)c2cccc3ccccc23)Cc2ccccc2)cc1` (centres undefined), the Accumulation in assay [1] was 80%.

Regarding `CC(NCc1cc2ccccc2[nH]1)c1cccc2ccccc12` (racemic), the Accumulation in assay [1] worked out at 103%. The EC50 in assay [2] stood at 1300 nM.

Turning to `CC(NCC(Cc1ccccc1)NCc1cccc(Cl)c1)c1cccc2ccccc12` (centres undefined), the Accumulation in assay [1] worked out at 78%.

With `CC(NCc1cc2cc(Cl)ccc2[nH]1)c1cccc2ccccc12` (centres undefined), the Accumulation in assay [1] is 60%.

As for `CC(NCC(Cc1ccccc1)NCc1ccc(F)cc1)c1cccc2ccccc12` (centres undefined), the Accumulation in assay [1] came out at 95%.

With `CC(NCC(Cc1ccccc1)NCc1ccccc1)c1cccc2ccccc12` (centres undefined), the Accumulation in assay [1] came to 80%.

Consider `COc1cc2cc(CNC(C)c3cccc4ccccc34)[nH]c2cc1OC` (centres undefined), for which the Accumulation in assay [1] amounted to 34%.

Consider `CC(NCc1cc2ccccc2n1C)c1cccc2ccccc12` (centres undefined), for which the Accumulation in assay [1] was 79%.

In the case of `COc1ccc(S(=O)(=O)n2c(CNC(C)c3cccc4ccccc34)cc3ccccc32)cc1OC` (centres undefined), in assay [1], the Accumulation was 54%.

For `CC(NC(=O)c1cc2ccccc2[nH]1)c1cccc2ccccc12` (centres undefined), the Accumulation in assay [1] worked out at 2%.

For the molecule `C[C@@H](NCc1cc2ccccc2[nH]1)c1cccc2ccccc12`, the results for the EC50 in assay [3] and in assay [2] were 310 nM and 1000 nM, respectively. Also, the Accumulation in assay [1] stood at 117%.

With `COc1ccc2[nH]c(CNC(C)c3cccc4ccccc34)cc2c1` (centres undefined), in assay [1], the Accumulation stood at 55%.
